GFP response vs DMSO, GFP response relative to DMSO and GFP response, % of DMSO data for nine compounds are collected here from PubChem BioAssay.

The nature of experiment [1]: hit retest on RPL19A-GFP reporter strain – cell-based, S. cerevisiae, flow cytometry, cherry picks, mother/daughter gates, confirmation (AID 2270;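 active = GFP response below 50% of the DMSO control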). The following applies: 3 h, at 10 µM, stronger effect = lower value, 100 = same GFP as DMSO wells. (In general: In flow cytometry, cells or beads pass a laser one at a time.)
Experiment [2] can be described thus: yeast TOR pathway reporter LAP4-GFP change – cell-based, cherry picks, flow cytometry, mother/daughter gates, confirmation (AID 2271;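 active = GFP response above 150% of the DMSO control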;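 also: ratio of sample to DMSO plate mean so 100% equals DMSO level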). The following applies: S. cerevisiae LAP4-GFP strain, 3 h, at 10 µM, stronger effect = higher value, 100 means same as DMSO control. The method, boiled down:
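System: Alexa 633-stained baker's yeast GFP-fusion strain / Medium: synthetic complete (SC) yeast growth medium / Doses: compound at 10 µM, single point / Times: 3 h treatment at 30 °C with rotation / Detection: HT flow cytometry, GFP fluorescence channel / Benchmarks: DMSO-only negative wells, rapamycin 400 ng/mL positive wells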

The nature of experiment [3]: TOR pathway reporter MEP2-GFP, retest of hits – S. cerevisiae, flow cytometry GFP, cherry picks, confirmation (AID 2272;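 active = GFP response above 150% of the DMSO control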;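 also: ratio of well signal to plate DMSO mean so 100% equals DMSO level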). Particulars: S. cerevisiae MEP2-GFP strain, 3 h, at 10 µM, stronger effect = higher value.
Experiment [4] can be described thus: yeast AGP1-GFP fluorescence change, single-dose – cell-based, flow cytometry, S. cerevisiae, cherry picks, confirmation (AID 2273).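 Also: median GFP channel fluorescence over the whole cell population gate.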 The following applies: S. cerevisiae AGP1-GFP strain, 3 h, at 10 µM.
Experiment [5] is described as follows: TOR pathway CIT2 reporter hit retest – S. cerevisiae, GFP fusion, cherry picks, mother/daughter gates, confirmation (AID 2274). The following applies: S. cerevisiae CIT2-GFP strain, flow cytometry, 3 h, at 10 µM, stronger effect = higher value.
Setting [6] is: measured here: daughter cell gate.
Where [7] appears, read: measured here: mother cell gate.
Setting [8] is: measured here: daughter cell gate response.
[9] abbreviates: measured here: mother cell gate response.

Active and inactive are the calls of the source.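 The calls were made as follows, unless noted: active = GFP response above 150% of the DMSO level; inconclusive = fewer than 70 events counted for a yeast strain; inactive = the rest.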

On to `O=C(Nc1ccc(F)cc1)C1CCCN(c2cnccn2)C1` (centres undefined), for which the GFP response vs DMSO is 102% (inactive) in experiment [1], 101% in experiment [1] (setting [6]), 102% in experiment [1] (setting [7]) and 96.8% (inactive) in experiment [3]. The GFP response relative to DMSO was 99.5% (inactive) in experiment [2], 99.1% in experiment [2] (setting [8]) and 100% in experiment [2] (setting [9]). The GFP response, % of DMSO in experiment [4] is 105% (inactive); in experiment [5], 102% (inactive); in experiment [5] (setting [6]) it was 99.2%; in experiment [5] (setting [7]) it was 103%.

As for `O=C(NNC(=S)NC(=O)c1ccco1)c1ccc(F)cc1`, the GFP response vs DMSO is 106% (inactive) in experiment [1], 106% in experiment [1] (setting [6]), 105% in experiment [1] (setting [7]) and 115% (inactive) in experiment [3]. For the same compound, the figures for the GFP response relative to DMSO in experiment [2], in experiment [2] (setting [8]) and in experiment [2] (setting [9]) were 115% (inactive), 115% and 114%, respectively. Besides, the GFP response, % of DMSO in experiment [4] is 104% (inactive); in experiment [5] it was 107% (inactive); in experiment [5] (setting [6]), 116%; in experiment [5] (setting [7]), 102%.

Consider `COC(=O)/C(=C/c1c[nH]c2ccccc12)[N+](=O)[O-]`, for which the GFP response vs DMSO in experiment [1] is 99.6% (inactive); in experiment [1] (setting [6]), 95.1%; in experiment [1] (setting [7]), 95.1%; in experiment [3], 111% (inactive). Moreover, the GFP response relative to DMSO was 162% (active) in experiment [2], 149% in experiment [2] (setting [8]) and 164% in experiment [2] (setting [9]). For the same compound, the GFP response, % of DMSO was 86.9% (inactive) in experiment [4], 89.8% (inactive) in experiment [5], 89.9% in experiment [5] (setting [6]) and 80.7% in experiment [5] (setting [7]).

In the case of `O=C(N/N=C/c1cccc(Oc2ccccc2)c1)c1ccncc1`, the GFP response vs DMSO was 96.7% (inactive) in experiment [1], 97.3% in experiment [1] (setting [6]), 95.4% in experiment [1] (setting [7]) and 103% (inactive) in experiment [3]. Also, the GFP response relative to DMSO in experiment [2] was 107% (inactive); in experiment [2] (setting [8]), 99%; in experiment [2] (setting [9]), 108%. Moreover, the GFP response, % of DMSO was 103% (inactive) in experiment [4], 95.8% (inactive) in experiment [5], 97.6% in experiment [5] (setting [6]) and 96% in experiment [5] (setting [7]).

Regarding `COc1ccc(N2C(=O)C(Cl)=C(Oc3cccc(OC)c3)C2=O)cc1`, the GFP response vs DMSO is 90.9% (inactive) in experiment [1], 76.4% in experiment [1] (setting [6]), 79.9% in experiment [1] (setting [7]) and 105% (inactive) in experiment [3]. The GFP response relative to DMSO in experiment [2] was 218% (active); in experiment [2] (setting [8]) it was 203%; in experiment [2] (setting [9]) it was 227%. For the same compound, the GFP response, % of DMSO in experiment [4] is 110% (inactive); in experiment [5] it was 98.4% (inactive); in experiment [5] (setting [6]) it was 93.7%; in experiment [5] (setting [7]) it was 80.8%.

Regarding `O=C(N/N=C/c1ccccc1Cl)c1ccc(F)cc1`, the GFP response vs DMSO was 98.2% (inactive) in experiment [1], 98.1% in experiment [1] (setting [6]), 97.2% in experiment [1] (setting [7]) and 96.8% (inactive) in experiment [3]. Moreover, the GFP response relative to DMSO in experiment [2] is 111% (inactive); in experiment [2] (setting [8]) it was 104%; in experiment [2] (setting [9]) it was 112%. Also, the GFP response, % of DMSO in experiment [4] is 102% (inactive); in experiment [5] it was 105% (inactive); in experiment [5] (setting [6]), 103%; in experiment [5] (setting [7]), 103%.

For `Cc1ccc(N(C(=O)CNC(=O)c2ccco2)C(C(=O)NC2CCCC2)c2cccnc2)cc1C` (centres undefined), the GFP response vs DMSO in experiment [1] was 104% (inactive); in experiment [1] (setting [6]) it was 100%; in experiment [1] (setting [7]), 108%; in experiment [3], 99% (inactive). Also, the GFP response relative to DMSO in experiment [2] is 95.7% (inactive); in experiment [2] (setting [8]), 95.9%; in experiment [2] (setting [9]), 95.2%. The GFP response, % of DMSO in experiment [4] was 105% (inactive); in experiment [5], 102% (inactive); in experiment [5] (setting [6]), 99.2%; in experiment [5] (setting [7]), 102%.

As to `Cc1cc(N=Nc2ccccc2C(=O)O)c(C)c(C)c1O`, the GFP response vs DMSO in experiment [1] was 99.8% (inactive); in experiment [1] (setting [6]), 99.4%; in experiment [1] (setting [7]) it was 99.3%; in experiment [3], 114% (inactive). The results for the GFP response relative to DMSO in experiment [2], in experiment [2] (setting [8]) and in experiment [2] (setting [9]) were 108% (inactive), 109% and 108%, respectively. In addition, the GFP response, % of DMSO in experiment [4] was 98.4% (inactive); in experiment [5] it was 126% (inactive); in experiment [5] (setting [6]), 129%; in experiment [5] (setting [7]), 125%.

On to `COC(=O)c1ccc(/C=N\NC(=O)c2ccc(C)cc2Cl)cc1`, for which the GFP response vs DMSO in experiment [1] is 98.6% (inactive); in experiment [1] (setting [6]) it was 98.9%; in experiment [1] (setting [7]), 96.7%; in experiment [3] it was 102% (inactive). In addition, the GFP response relative to DMSO in experiment [2] was 95.4% (inactive); in experiment [2] (setting [8]), 94.4%; in experiment [2] (setting [9]) it was 95.1%. Further, the GFP response, % of DMSO in experiment [4] was 96.4% (inactive); in experiment [5] it was 103% (inactive); in experiment [5] (setting [6]) it was 105%; in experiment [5] (setting [7]) it was 99.7%.
